Source: ChEMBL document CHEMBL4304748, “Design, Synthesis, and Biological Evaluation of a New Series of Carvedilol Derivatives That Protect Sensory Hair Cells from Aminoglycoside-Induced Damage by Blocking the Mechanoelectrical Transducer Channel” (J Med Chem, 2019)
The source made the active and inactive calls. The rule behind the calls is not given here.

Key:
Mus musculus [1] = species on record: Mus musculus; assay: Otoprotective activity against gentamicin-induced outer hair cell death in CD-1 mouse cochlea at 20 uM after 48 hrs by TRITC-phalloidin staining-based microscopic analysis relative to control; assay type: functional
How it was run: (§1)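 Mouse cochlear cultures coincubated for 48 h with 5 μM gentamicin plus compound (5, 10 or 20 μM). OHCs counted in a 300 μm long segment of the mid-basal cochlea. Counts compared with 0.5% DMSO control and with gentamicin + 0.5% DMSO cultures.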

Mus musculus [2] = species on record: Mus musculus; assay: Inhibition of MET in CD-1 mouse cochlea outer hair cells assessed as reduction in MET currents at 10 uM measured at -160 mV to +80 mV membrane potential by patch clamp assay
How it was run: (§2)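 OHC MET currents recorded before and during exposure to 10 μM compound. Fractional block taken as the current during exposure relative to the control current at each membrane potential.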

[3] = Cytotoxicity against CD-1 mouse cochlea assessed as induction of cell damage at 20 uM in presence of gentamicin after 48 hrs by confocal microscopic analysis; assay type: toxicity, tissue-based
How it was run: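 Mouse cochlear cultures exposed 48 h to 5 μM gentamicin plus 20 μM compound, with 0.5% DMSO and gentamicin-only controls. Hair cells and bundle morphology imaged, including confocal imaging of IHC stereociliary bundles. OHC survival counted in a 300 μm segment of the mid-basal region.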

Mus musculus [4] = species on record: Mus musculus; assay: Inhibition of MET in CD-1 mouse cochlea outer hair cells assessed as blockade of MET currents at 10 uM measured at -164 mV membrane potential by patch clamp assay relative to control; how it was run: as §2
Mus musculus [5] = species on record: Mus musculus; assay: Otoprotective activity against gentamicin-induced outer hair cell death in CD-1 mouse cochlea at 10 uM after 48 hrs by TRITC-phalloidin staining-based microscopic analysis relative to control; assay type: functional; how it was run: as §1
Mus musculus [6] = species on record: Mus musculus; assay: Otoprotective activity against gentamicin-induced outer hair cell death in CD-1 mouse cochlea at 5 uM after 48 hrs by TRITC-phalloidin staining-based microscopic analysis relative to control; assay type: functional; how it was run: as §1
[7] = Binding affinity to MET in CD-1 mouse cochlear outer hair cells measured at -84 mV membrane potential in presence of calcium by patch clamp assay

SMILES	Activity (Mus musculus [1])	inhibition (Mus musculus [2])	further results
COc1ccccc1OCCNCC(O)COc1ccccc1OC (stereo not given)	inactive	inactive	
COc1ccccc1OCCNCCCCOc1cccc2[nH]c3ccccc3c12	inactive		Activity [3]: Toxic
COc1ccccc1OCCNC(=O)COc1cccc2[nH]c3ccccc3c12	inactive		
CCCCNCC(O)COc1cccc2[nH]c3ccccc3c12 (stereo not given)	Active		inhibition (Mus musculus [4]): 50 to 60%; Activity (Mus musculus [5]): inactive; Activity (Mus musculus [6]): inactive
COc1ccccc1OCCNCCOc1ccccc1OC	inactive	inactive	
COc1ccccc1N1CCN(CC(O)COc2cccc3ccccc23)CC1 (stereo not given)	Active	inactive	Activity (Mus musculus [5]): inactive
OC(CNCCOc1ccccc1)COc1cccc2[nH]c3ccccc3c12 (stereo not given)	inactive		inhibition (Mus musculus [4]): 50 to 60%; Activity [3]: Toxic
CN[C@@H]1[C@H](O[C@H]2[C@H](O[C@@H]3[C@@H](O)[C@H](O)[C@@H](NC(=N)N)[C@H](O)[C@H]3NC(=N)N)O[C@@H](C)[C@]2(O)CO)O[C@@H](CO)[C@H](O)[C@H]1O			Kd [7]: 7 µM
COc1ccc(CCN(C)CCCC(C#N)(c2ccc(OC)c(OC)c2)C(C)C)cc1OC (stereo not given)	inactive		
OC(COc1cccc2[nH]c3ccccc3c12)CN1CCN(c2ccccc2)CC1 (stereo not given)	inactive		
